According to ChEMBL document CHEMBL4020742, “Design and optimization of purine derivatives as in vivo active PDE10A inhibitors” (Bioorg Med Chem, 2017):

Key:
[1] = molecular target: T1, cAMP and cAMP-inhibited cGMP 3',5'-cyclic phosphodiesterase 10A (Homo sapiens, UniProt Q9Y233); test: Inhibition of recombinant human N-terminal GST-tagged PDE10A1 (2 to 789 residues) expressed in baculovirus infected Sf9 cells at 5 uM using fluorescein-labeled cAMP as substrate preincubated for 15 mins followed by substrate addition measured after 30 mins by IMAP fluorescence polarization assay relative to control
T1 sequence (Q9Y233 whole entry, the tested form may be a part): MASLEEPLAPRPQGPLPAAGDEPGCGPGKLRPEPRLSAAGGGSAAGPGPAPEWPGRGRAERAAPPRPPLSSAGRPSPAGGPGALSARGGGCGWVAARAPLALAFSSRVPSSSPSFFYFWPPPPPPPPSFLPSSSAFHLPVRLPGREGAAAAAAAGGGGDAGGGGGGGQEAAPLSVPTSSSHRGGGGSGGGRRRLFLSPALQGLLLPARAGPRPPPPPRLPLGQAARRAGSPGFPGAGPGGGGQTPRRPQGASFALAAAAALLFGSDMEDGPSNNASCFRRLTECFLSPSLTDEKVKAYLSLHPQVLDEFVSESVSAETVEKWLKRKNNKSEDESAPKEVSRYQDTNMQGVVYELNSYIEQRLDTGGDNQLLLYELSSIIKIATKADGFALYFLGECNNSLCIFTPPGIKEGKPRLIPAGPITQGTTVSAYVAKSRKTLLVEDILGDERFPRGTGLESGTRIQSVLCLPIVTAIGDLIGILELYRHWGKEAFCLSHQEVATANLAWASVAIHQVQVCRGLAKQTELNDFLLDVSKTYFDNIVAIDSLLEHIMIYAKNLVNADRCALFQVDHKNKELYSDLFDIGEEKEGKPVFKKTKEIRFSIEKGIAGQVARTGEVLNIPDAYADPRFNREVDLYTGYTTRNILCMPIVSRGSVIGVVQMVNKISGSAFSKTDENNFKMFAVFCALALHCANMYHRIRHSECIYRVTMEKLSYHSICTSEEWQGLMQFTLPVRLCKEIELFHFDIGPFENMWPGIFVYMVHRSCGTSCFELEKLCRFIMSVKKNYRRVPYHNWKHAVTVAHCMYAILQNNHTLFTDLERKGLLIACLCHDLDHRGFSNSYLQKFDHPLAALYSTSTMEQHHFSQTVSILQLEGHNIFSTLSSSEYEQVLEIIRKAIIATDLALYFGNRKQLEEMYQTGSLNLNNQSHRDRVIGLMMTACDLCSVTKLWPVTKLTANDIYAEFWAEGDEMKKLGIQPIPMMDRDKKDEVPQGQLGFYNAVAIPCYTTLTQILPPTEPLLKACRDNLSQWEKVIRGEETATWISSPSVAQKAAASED
In short: (§1)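 Recombinant PDE4A1A, PDE2A1 or PDE10A1 was incubated with compound (1% DMSO, duplicate) for 15 min at RT. Fluorescein-cAMP was then added for 30 min at RT, and the reaction was stopped with IMAP binding reagent (1 h, dark). FP was read at Ex485/Em535. Inhibition was set against no-enzyme and DMSO controls. IC50 came from a four-parameter logistic fit; values are the mean of at least two measurements.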

[2] = molecular target: T1, cAMP and cAMP-inhibited cGMP 3',5'-cyclic phosphodiesterase 10A; test: Inhibition of recombinant human N-terminal GST-tagged PDE10A1 (2 to 789 residues) expressed in baculovirus infected Sf9 cells using fluorescein-labeled cAMP as substrate preincubated for 15 mins followed by substrate addition measured after 30 mins by IMAP fluorescence polarization assay; in short: as §1

Row | SMILES | inhibition [1] | IC50 [2]
1 | Cc1nc2c(N3CCOCC3)ncnc2n1Cc1ccc(-c2cccc(Cl)c2)cc1 | 93% | 0.258 µM
2 | Cc1ccc(-c2ccccc2CNc2c(C)nc3c(N4CCOCC4)nccn23)cc1 | 57% | 
3 | Cc1nc2c(N3CCOCC3)nccn2c1NCCc1c(Cl)cccc1Cl | 98% | 0.447 µM
4 | COc1ccc(CCNc2c(C)nc3c(N4CCOCC4)nccn23)c(Br)c1 | 92% | 0.243 µM
5 | Cc1nc2c(N3CCOCC3)nccn2c1NCc1ccccc1-c1ccccc1 | 75% | 
6 | Cc1noc(C)c1-c1ccccc1CNc1c(C)nc2c(N3CCOCC3)nccn12 | 68% | 
7 | Cc1nc2c(N3CCOCC3)nccn2c1NCc1ccc(-c2ccccc2)cc1 | 55% | 
8 | Cc1nc2c(N3CCOCC3)nccn2c1NCc1ccc(-c2cccnc2)cc1 | 90% | 0.529 µM
9 | Cc1nc2c(N3CCOCC3)ncnc2n1Cc1ccc(-c2ccccc2)cc1 | 99% | 0.113 to 0.118 µM
10 | c1ccc(-c2ccc(Cn3cnc4c(N5CCOCC5)ncnc43)cc2)cc1 | 94% | 0.103 µM
11 | COc1cccc(CCn2cnc3c(N4CCOCC4)ncnc32)c1 | 20% | 
12 | Cc1nc2c(N3CCOCC3)nccn2c1NCc1ccccc1-c1cccnc1 | 76% | 
13 | Cc1nc2c(N3CCOCC3)nccn2c1NC(=O)Cc1ccc2c(c1)OCO2 | 44% | 
14 | Cc1nc2c(N3CCOCC3)ncnc2n1Cc1ccc(-c2ccc(Cl)cc2)cc1 | 91% | 0.168 µM
15 | Cc1nc2c(N3CCOCC3)nccn2c1NCc1ccc(-c2cncnc2)cc1 | 79% | 
16 | Cc1nc2c(N3CCOCC3)nccn2c1NCc1ccccc1-c1ccc2ccccc2c1 | 63% | 
17 | Clc1cccc(Cl)c1Cn1cnc2c(N3CCOCC3)ncnc21 | 70% | 
18 | Cc1ccc(-c2ccc(CNc3c(C)nc4c(N5CCOCC5)nccn34)cc2)cc1 | 74% | 
19 | Cc1nc2c(N3CCOCC3)nccn2c1NCCc1ccc2c(c1)OCO2 | 82% | 
20 | COc1ccc(CCNc2c(C)nc3c(N4CCOCC4)nccn23)cc1OC | 83% | 
21 | Cc1nc2c(N3CCOCC3)nccn2c1NCc1ccc(-c2ccc(C(C)(C)C)cc2)cc1 | 38% | 

Row | SMILES | inhibition [1] | IC50 [2]
22 | Cc1nc2c(N3CCOCC3)nccn2c1NCc1ccccc1-c1ccncc1 | 70% | 
23 | Cc1nc2c(N3CCOCC3)nccn2c1NCc1ccc(Br)cc1 | 77% | 
24 | Cc1nc2c(N3CCOCC3)nccn2c1NC(=O)Cc1ccc2ccccc2c1 | 24% | 
25 | COc1ccc(-c2ccc(CNc3c(C)nc4c(N5CCOCC5)nccn34)cc2)cc1 | 87% | 
26 | CCc1nc2c(N3CCOCC3)ncnc2n1Cc1ccc(-c2ccccc2)cc1 | 97% | 0.168 µM
27 | Cc1nc2c(N3CCOCC3)nccn2c1NCCc1ccccc1 | 74% | 
28 | c1ccc2cc(Cn3cnc4c(N5CCOCC5)ncnc43)ccc2c1 | 100% | 0.107 µM
29 | Cc1nc2c(N3CCOCC3)nccn2c1NCCc1ccc2ccccc2c1 | 78% | 
30 | O=C(Cn1cnc2c(N3CCOCC3)ncnc21)c1ccccc1 | 11% | 
31 | Cc1nc2c(N3CCOCC3)nccn2c1NC(=O)Cc1c(Cl)cccc1Cl | 47% | 
32 | Cc1nc2c(N3CCOCC3)nccn2c1NCc1ccccc1-c1cnn(C)c1 | 64% | 
33 | Cc1nc2c(N3CCOCC3)nccn2c1NCc1ccccc1-c1cncnc1 | 61% | 
34 | Cc1nc2c(N3CCOCC3)ncnc2n1Cc1ccc(-c2ccncc2)cc1 | 96% | 0.116 µM
35 | Cc1nc2c(N3CCOCC3)ncnc2n1Cc1ccc(C(=O)Nc2ccccc2)cc1 | 96% | 0.13 µM
36 | Cc1nc2c(N3CCOCC3)ncnc2n1Cc1ccc(-c2cnc3[nH]ncc3c2)cc1 | 98% | 0.06 µM
37 | COc1ccc(CCNc2c(C)nc3c(N4CCOCC4)nccn23)cc1Br | 81% | 
38 | Cc1nc2c(N3CCOCC3)nccn2c1NC(=O)Cc1ccccc1 | 51% | 
39 | COc1ccc(CCNc2c(C)nc3c(N4CCOCC4)nccn23)c(-c2ccccc2)c1 | 93% | 0.336 µM
40 | c1ccc(Cn2cnc3c(N4CCOCC4)ncnc32)cc1 | 66% | 
41 | COc1ccc(-c2ccccc2CNc2c(C)nc3c(N4CCOCC4)nccn23)cc1OC | 51% | 
42 | CCOC(=O)c1ccc(Cn2c(C)nc3c(N4CCOCC4)ncnc32)cc1 | 90% | 

Row | SMILES | inhibition [1] | IC50 [2]
43 | Cc1noc(C)c1-c1ccc(CNc2c(C)nc3c(N4CCOCC4)nccn23)cc1 | 90% | 0.518 µM
44 | COc1ccc(-c2ccc(Cn3c(C)nc4c(N5CCOCC5)ncnc43)cc2)cc1 | 94% | 0.062 µM
45 | Cc1nc2c(N3CCOCC3)nccn2c1NCc1ccccc1-c1ccc(C(C)(C)C)cc1 | 39% | 
46 | Cc1nc2c(N3CCOCC3)nccn2c1NCc1ccc(-c2ccccc2Cl)cc1 | 77% | 
47 | Cc1nc2c(N3CCOCC3)nccn2c1NCc1ccccc1-c1ccccc1Cl | 87% | 
48 | COc1cc(Cn2cnc3c(N4CCOCC4)ncnc32)cc(OC)c1 | 85% | 
49 | Cc1nc2c(N3CCOCC3)ncnc2n1Cc1ccc(-c2cccnc2)cc1 | 97% | 0.061 µM
50 | Brc1ccc(Cn2cnc3c(N4CCOCC4)ncnc32)cc1 | 90% | 0.53 µM
51 | COc1ccc(CCNc2c(C)nc3c(N4CCOCC4)nccn23)cc1-c1ccccc1 | 80% | 
52 | Cc1noc(C)c1-c1ccc(Cn2c(C)nc3c(N4CCOCC4)ncnc32)cc1 | 96% | 0.119 µM
53 | Cc1nc2c(N3CCOCC3)nccn2c1NCc1ccc(-c2ccc3ccccc3c2)cc1 | 54% | 
54 | COc1ccc(CC(=O)Nc2c(C)nc3c(N4CCOCC4)nccn23)cc1OC | 50% | 
55 | Cc1nc2c(N3CCOCC3)ncnc2n1Cc1ccccc1Br | 87% | 
56 | Cc1nc2c(N3CCOCC3)ncnc2n1Cc1ccc(Br)cc1 | 93% | 0.327 µM
57 | Cc1nc2c(N3CCOCC3)nccn2c1NCc1ccc(-c2cnn(C)c2)cc1 | 88% | 
58 | COc1ccc(-c2ccccc2CNc2c(C)nc3c(N4CCOCC4)nccn23)cc1 | 60% | 
59 | c1ccc(CCn2cnc3c(N4CCOCC4)ncnc32)cc1 | 13% | 
60 | Cc1nc2c(N3CCOCC3)nccn2c1NCc1ccccc1Br | 73% | 
61 | Cc1nc2c(N3CCOCC3)nccn2c1NCc1ccc(-c2ccncc2)cc1 | 91% | 0.391 µM
